Results on one molecule are retold here after ChEMBL document CHEMBL5678813, “Optimization of a novel series of N-phenylindoline-5-sulfonamide-based acyl CoA:monoacylglycerol acyltransferase-2 inhibitors: Mitigation of CYP3A4 time-dependent inhibition and phototoxic liabilities” (Bioorg Med Chem, 2015).

The nature of series [1]: 1-Octanol/aqueous buffer partition coefficient, logD of the compound at pH 7.4 by HPLC analysis. In kind it is physicochemical.
The test system of series [2] is NIH3T3. In words: Cytotoxicity against BALB/c mouse 3T3 cells assessed as reduction in cell viability at 6.25 uM incubated for 1 hrs in absence of UV irradiation by Celltiter-Glo assay relative to control. In kind it is toxicity, cell-based. The settings on record: nih3t3, 1 h. The essentials:
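BALB/c 3T3 cells seeded at 2.5 × 10^3 cells/well and grown 1 day. Compound at 6.25 µM in EBSS with 1 mM HEPES, preincubated 1 h. Plate kept dark (–UV) while the paired plate was irradiated. Medium replaced, cultured 24 h more. Viability read as cellular ATP by CellTiter-Glo, % of 1% DMSO control; n = 3, mean ± SD.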
In general terms: In ATP-based viability assays light output follows the ATP content of the culture.

The nature of series [3]: Volume of distribution at steady state in mouse at 0.1 mg/kg, iv administered as cassette dose by LC/MS/MS analysis. Particulars: in vivo, read-out: Vdss. Type of series: ADME, organism-based. The essentials: (§1)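 Non-fasted mice dosed by cassette, iv 0.1 mg/kg or po 1 mg/kg suspended in 0.5% methylcellulose aqueous solution; plasma obtained from blood by centrifugation, deproteinized with acetonitrile, and compound concentrations measured by LC/MS/MS.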

The nature of series [4]: AUC in mouse at 1 mg/kg, po administered as cassette dose by LC/MS/MS analysis. Particulars: in vivo. Type of series: ADME, organism-based. The method, boiled down: as §1
The nature of series [5]: MRT in mouse at 1 mg/kg, po administered as cassette dose by LC/MS/MS analysis. Particulars: in vivo. Type of series: ADME, organism-based. The method, boiled down: as §1
A short description of series [6]: Oral bioavailability in mouse at 1 mg/kg administered as cassette dose by LC/MS/MS analysis. In kind it is ADME, organism-based. The settings on record: in vivo. The method, boiled down:
as §1

The nature of series [7]: Permeability of compound at pH 7.4 by PAMPA assay. In kind it is ADME. Particulars: read-out: permeability. The method, boiled down: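 Passive permeability measured by PAMPA at pH 7.4.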
Background: In PAMPA a lipid-coated filter parts donor from acceptor wells.

Series [8] concerns the target T1, Diacylglycerol O-acyltransferase 2 (Homo sapiens, UniProt Q96PD7).
T1 sequence (Q96PD7 whole entry): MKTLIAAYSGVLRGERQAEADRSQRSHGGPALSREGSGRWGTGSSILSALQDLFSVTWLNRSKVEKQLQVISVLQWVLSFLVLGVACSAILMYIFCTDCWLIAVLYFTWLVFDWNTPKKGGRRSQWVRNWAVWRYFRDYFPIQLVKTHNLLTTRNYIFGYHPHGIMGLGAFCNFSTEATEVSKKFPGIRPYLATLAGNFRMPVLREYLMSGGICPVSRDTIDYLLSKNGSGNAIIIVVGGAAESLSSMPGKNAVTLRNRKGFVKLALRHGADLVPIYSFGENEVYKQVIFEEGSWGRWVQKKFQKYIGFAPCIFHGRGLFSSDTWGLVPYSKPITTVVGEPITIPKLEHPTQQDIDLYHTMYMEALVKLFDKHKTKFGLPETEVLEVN
In words: Inhibition of N-terminal FLAG-tagged full-length human DGAT2 expressed in recombinant baculovirus infected Sf21 cells using [1-14C]-oleoyl-CoA and 1,2-dioleoyl-glycerol as substrate incubated for 40 mins by TLC analysis. The essentials:
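Membranes from baculovirus-infected Sf-21 cells, each enzyme at 30 µg/mL, incubated with 5 µM [1-14C]-oleoyl-CoA and 40 µM 1,2-dioleoyl-glycerol for 40 min at 32 °C. Lipids extracted by modified Bligh & Dyer, resolved on silica TLC, and radioactivity incorporated into lipids quantified.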

Series [9] has as its target T2, CYP2C8 (Homo sapiens, UniProt P10632).
T2 sequence (P10632 whole entry): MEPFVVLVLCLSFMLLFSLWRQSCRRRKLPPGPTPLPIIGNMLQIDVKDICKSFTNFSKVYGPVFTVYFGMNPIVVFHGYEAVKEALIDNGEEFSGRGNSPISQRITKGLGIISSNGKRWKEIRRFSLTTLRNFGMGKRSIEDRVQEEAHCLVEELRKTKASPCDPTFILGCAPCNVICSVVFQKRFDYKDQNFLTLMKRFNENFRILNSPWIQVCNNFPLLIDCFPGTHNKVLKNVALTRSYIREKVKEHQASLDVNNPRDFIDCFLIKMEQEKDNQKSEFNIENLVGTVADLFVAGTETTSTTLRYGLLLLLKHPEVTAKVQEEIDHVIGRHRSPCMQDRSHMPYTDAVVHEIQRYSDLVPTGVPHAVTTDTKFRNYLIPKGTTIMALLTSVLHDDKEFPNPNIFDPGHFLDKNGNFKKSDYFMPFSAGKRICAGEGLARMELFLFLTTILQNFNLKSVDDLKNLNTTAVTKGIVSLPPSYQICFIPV
The experiment in a line: Reversible inhibition of CYP2C8 in human liver microsomes using paclitaxel as substrate at 10 uM incubated for 10 mins by LC/MS/MS analysis relative to control. The settings on record: probe paclitaxel. In kind it is ADME, Microsome. The essentials: (§2)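 Human liver microsomes at 0.1 mg/mL incubated 10 min at 37 °C with isoform-specific substrate and 10 µM test compound. Pairs: 1A2 tacrine/1-hydroxytacrine; 2C8 paclitaxel/6α-hydroxypaclitaxel; 2C9 tolbutamide/4-hydroxytolbutamide; 2D6 dextromethorphan/dextrorphan; 3A4 midazolam/1'-hydroxymidazolam. Stopped with acetonitrile/water; metabolite measured by LC/MS/MS.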

The target in series [10] is CYP2C9 (Homo sapiens, UniProt P11712). The experiment in a line: Reversible inhibition of CYP2C9 in human liver microsomes using tolbutamide as substrate at 10 uM incubated for 10 mins by LC/MS/MS analysis relative to control. In kind it is ADME, Microsome. Particulars: probe tolbutamide. The essentials:
as §2
(Microsomes from liver hold many membrane-bound enzymes, among them those of drug oxidation.)

Series [11] addresses CYP2D6 (Homo sapiens, UniProt P10635). The experiment in a line: Reversible inhibition of CYP2D6 in human liver microsomes using dextromethorphan as substrate at 10 uM incubated for 10 mins by LC/MS/MS analysis relative to control. In kind it is ADME, Microsome. The settings on record: probe dextromethorphan. The method, boiled down: as §2
The target in series [12] is CYP3A4 (Homo sapiens, UniProt P08684). In words: Reversible inhibition of CYP3A4 in human liver microsomes using midazolam as substrate at 10 uM incubated for 10 mins by LC/MS/MS analysis relative to control. In kind it is ADME, Microsome. Particulars: probe midazolam. The method, boiled down:
as §2

In series [13] the test system is Mus musculus. The experiment in a line: In vivo inhibition of MGAT2 in olive oil-induced C57BL/6J mouse model of hypertriglyceridemia assessed as reduction in plasma chylomicron triglyceride level preadministered orally with compound for 6 hrs followed by Pluronic F127 addition for 30 mins and further treated with olive oil for 4 hrs by automatic analyzer. In kind it is functional. The settings on record: dose 0.3-3 mg/kg, route po, time 10.5 hrs. The essentials: (§3)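 Male C57BL/6J mice (20–25 g) fasted overnight and dosed orally at 0.3, 1 or 3 mg/kg. Olive oil (8 mL/kg po) or water given 6 h later, with Pluronic F127 500 mg/kg i.p. 30 min before oil. Tail-vein plasma taken at 0, 2 and 4 h and TG measured by automatic analyzer. CM/TG = oil-group TG minus water-group TG; AUC over 4 h; n = 5, mean ± SD; Williams' test vs vehicle.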

The nature of series [14]: In vivo inhibition of MGAT2 in olive oil-induced C57BL/6J mouse model of hypertriglyceridemia assessed as reduction in plasma chylomicron triglyceride level at 3 mg/kg, po preadministered with compound for 6 hrs followed by Pluronic F127 addition for 30 mins and further treated with olive oil for 4 hrs by automatic analyzer relative to control. In kind it is functional. Particulars: time 10.5 hrs. The method, boiled down: as §3

CYP2C9, sequence (P11712 whole entry): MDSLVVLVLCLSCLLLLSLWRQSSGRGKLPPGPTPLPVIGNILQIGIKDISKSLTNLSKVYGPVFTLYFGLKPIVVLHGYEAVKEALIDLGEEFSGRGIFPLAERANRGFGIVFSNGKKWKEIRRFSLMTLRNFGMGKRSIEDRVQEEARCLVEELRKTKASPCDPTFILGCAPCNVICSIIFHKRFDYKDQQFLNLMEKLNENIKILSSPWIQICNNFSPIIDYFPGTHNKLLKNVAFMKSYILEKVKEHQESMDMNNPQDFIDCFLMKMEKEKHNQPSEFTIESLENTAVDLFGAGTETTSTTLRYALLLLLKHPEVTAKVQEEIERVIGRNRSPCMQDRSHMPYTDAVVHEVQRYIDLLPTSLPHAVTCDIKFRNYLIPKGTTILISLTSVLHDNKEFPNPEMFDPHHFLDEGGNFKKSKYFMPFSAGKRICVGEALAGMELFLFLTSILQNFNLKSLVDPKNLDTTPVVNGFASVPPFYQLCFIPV
CYP3A4, sequence (P08684 whole entry): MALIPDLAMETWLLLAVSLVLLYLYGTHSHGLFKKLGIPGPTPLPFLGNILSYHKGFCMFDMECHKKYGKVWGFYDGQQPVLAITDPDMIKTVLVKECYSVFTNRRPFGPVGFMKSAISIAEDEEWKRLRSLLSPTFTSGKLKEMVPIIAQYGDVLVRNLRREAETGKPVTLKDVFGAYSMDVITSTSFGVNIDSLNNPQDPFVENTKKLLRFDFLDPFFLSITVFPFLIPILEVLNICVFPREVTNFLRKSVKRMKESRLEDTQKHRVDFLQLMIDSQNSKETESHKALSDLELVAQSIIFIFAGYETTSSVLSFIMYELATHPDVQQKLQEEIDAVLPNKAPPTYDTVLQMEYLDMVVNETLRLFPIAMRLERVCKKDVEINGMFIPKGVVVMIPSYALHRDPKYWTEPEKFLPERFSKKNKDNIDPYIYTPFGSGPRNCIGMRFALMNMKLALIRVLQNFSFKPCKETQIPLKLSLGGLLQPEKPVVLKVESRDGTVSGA
CYP2D6, sequence (P10635 whole entry): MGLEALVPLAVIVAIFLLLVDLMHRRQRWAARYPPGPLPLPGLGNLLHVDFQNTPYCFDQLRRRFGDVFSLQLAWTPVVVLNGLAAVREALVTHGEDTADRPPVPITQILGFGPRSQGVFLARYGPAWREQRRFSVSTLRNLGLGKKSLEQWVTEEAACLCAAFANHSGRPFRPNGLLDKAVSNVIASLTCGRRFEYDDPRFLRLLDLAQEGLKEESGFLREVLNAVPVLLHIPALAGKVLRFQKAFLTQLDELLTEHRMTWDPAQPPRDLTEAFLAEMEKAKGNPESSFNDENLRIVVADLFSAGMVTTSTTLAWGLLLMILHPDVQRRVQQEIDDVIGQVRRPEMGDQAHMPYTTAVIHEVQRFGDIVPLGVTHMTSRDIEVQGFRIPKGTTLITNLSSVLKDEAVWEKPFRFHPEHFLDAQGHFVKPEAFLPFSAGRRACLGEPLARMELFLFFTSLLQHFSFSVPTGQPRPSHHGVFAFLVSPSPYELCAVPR

Consider `Cn1nc(C(F)(F)F)cc1-c1cnc(N2CCc3cc(S(=O)(=O)Nc4c(F)cc(Cl)cc4F)cc(N4CCCC4=O)c32)nc1` [TP-020], for which the logD in series [1] stood at 2.8. For the same molecule, the Activity in series [2] was 99%. In series [3], the Vd came to 0.539 L/kg. Besides, the AUC in [4] was 2440 ng·h/mL. The molecule further had an MRT in [5] of 3.3 h. The molecule also displayed a bioavailability in series [6] of 50%. For the same molecule, the Papp in [7] stood at 16.6 ×10⁻⁶ cm/s. For the same molecule, in series [8], the IC50 is > 10 µM. The inhibition at 10 min, 10 µM in series [9] is 32%; in series [10] it was 17%; in series [11], < 10%; in [12], < 10%. Also, in series [13], the inhibition result was “Dose-Dependent Effect”. For the same molecule, the inhibition in vivo at 3 mg/kg in [14] stood at 100%.

Broadly, the logD is the decadic logarithm of the distribution of all forms, ionised or not, between an organic phase and buffer at a given pH. Read a high logD as a more lipophilic compound. As a reminder, the AUC is the area under the concentration-time curve, a measure of exposure. Read a high AUC as high exposure. Usually MRT stands for a mean duration of stay, worked out from the concentration-time curve. One may read the bioavailability as dose-corrected exposure relative to a reference, in per cent. Read a low bioavailability as little systemic uptake. The term IC50 denotes the concentration that inhibits the measured activity by half. One may read the inhibition as the change of the read-out against control, counted positive when it falls. A word on the inhibition in vivo: it is the relative decrease from the control value, in per cent.
